The source made the active and inactive calls. The rule behind the calls is not given here.
How the values were obtained:
Canis familiaris [1] = experiment: Antiarrhythmic activity in anesthetized acute myocardial infarction dog model assessed as normal ECG complexes at 2.5 mg/kg, iv administered 10 mins prior to infarction measured during 1-hr postinfarction period (reference value: 19%); format: functional, Canis lupus familiaris, Heart
How it was run: (§1)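 Sclerosing agent (tetrafluorohexachlorobutane) injected into the anterior descending coronary artery to produce a multifocal ventricular arrhythmia. Single iv dose 10 min before infarction. Segmented ECG tracings over the 1 h after infarction were scored as the percentage of complexes of sinus origin (normal). Saline controls were run alongside.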

Canis familiaris [2] = experiment: Antiarrhythmic activity in anesthetized acute myocardial infarction dog model assessed as normal ECG complexes at 5 mg/kg, iv administered 10 mins prior to infarction measured during 1-hr postinfarction period (reference value: 19%); format: functional, Canis lupus familiaris, Heart; how it was run: as §1
Canis familiaris [3] = experiment: Antiarrhythmic activity in iv dosed anesthetized acute myocardial infarction dog model assessed as protection against ventricular arrhythmia development administered 10 mins prior to infarction measured during 1-hr postinfarction period; format: functional, Canis lupus familiaris, Heart; details: Canis lupus familiaris, Heart; how it was run: as §1
Canis familiaris [4] = experiment: Antiarrhythmic activity in anesthetized acute myocardial infarction dog model assessed as normal ECG complexes at 20 mg/kg, iv administered 10 mins prior to infarction measured during 1-hr postinfarction period (reference value: 19%); format: functional, Canis lupus familiaris, Heart; how it was run: as §1
Canis familiaris [5] = experiment: Antiarrhythmic activity in anesthetized acute myocardial infarction dog model assessed as normal ECG complexes at 40 mg/kg, iv administered 10 mins prior to infarction measured during 1-hr postinfarction period (reference value: 19%); format: functional, Canis lupus familiaris, Heart; how it was run: as §1
Canis familiaris [6] = experiment: Effect on cardiac conduction in anesthetized acute myocardial infarction dog model assessed as increase in PR interval at 20 mg/kg, iv administered 10 mins prior to infarction measured after 10 mins (reference value: 0 ms); format: functional, Canis lupus familiaris, Heart
Canis familiaris [7] = experiment: Effect on cardiac conduction in anesthetized acute myocardial infarction dog model assessed as increase in PR interval at 40 mg/kg, iv administered 10 mins prior to infarction measured after 10 mins (reference value: 0 ms); format: functional, Canis lupus familiaris, Heart
Canis familiaris [8] = experiment: Effect on cardiac conduction in anesthetized acute myocardial infarction dog model assessed as increase in QT duration at 20 mg/kg, iv administered 10 mins prior to infarction measured after 10 mins (reference value: 2 ms); format: functional, Canis lupus familiaris, Heart
Canis familiaris [9] = experiment: Effect on cardiac conduction in anesthetized acute myocardial infarction dog model assessed as increase in QT duration at 40 mg/kg, iv administered 10 mins prior to infarction measured after 10 mins (reference value: 2 ms); format: functional, Canis lupus familiaris, Heart
Canis familiaris [10] = experiment: Reduction in heart rate in anesthetized acute myocardial infarction dog model at 40 mg/kg, iv administered 10 mins prior to infarction (reference value: 6 bpm); format: functional, Canis lupus familiaris
Canis familiaris [11] = experiment: Reduction in heart rate in anesthetized acute myocardial infarction dog model at 20 mg/kg, iv administered 10 mins prior to infarction (reference value: 6 bpm); format: functional, Canis lupus familiaris
Canis familiaris [12] = experiment: Myocardial depressant activity in iv dosed anesthetized dog at higher doses; format: ADME, organism-based, Canis lupus familiaris, Myocardium; details: in vivo
Canis familiaris [13] = experiment: Hypotensive activity in iv dosed anesthetized dog at higher doses; format: ADME, organism-based, Canis lupus familiaris; details: in vivo
Canis familiaris [14] = experiment: Antiarrhythmic activity in anesthetized acute myocardial infarction dog model assessed as normal ECG complexes at 1.25 mg/kg, iv administered 10 mins prior to infarction measured during 1-hr postinfarction period (reference value: 19%); format: functional, Canis lupus familiaris, Heart; how it was run: as §1
Canis familiaris [15] = experiment: Antiarrhythmic activity in anesthetized acute myocardial infarction dog model assessed as normal ECG complexes at 0.5 mg/kg, iv administered 10 mins prior to infarction measured during 1-hr postinfarction period (reference value: 19%); format: functional, Canis lupus familiaris, Heart; how it was run: as §1
Canis familiaris [16] = experiment: Antiarrhythmic activity in anesthetized acute myocardial infarction dog model assessed as normal ECG complexes at 0.25 mg/kg, iv administered 10 mins prior to infarction measured during 1-hr postinfarction period (reference value: 19%); format: functional, Canis lupus familiaris, Heart; how it was run: as §1
Canis familiaris [17] = experiment: Antiarrhythmic activity in anesthetized acute myocardial infarction dog model assessed as normal ECG complexes at 10 mg/kg, po administered 120 mins prior to infarction measured post-infarction; format: functional, Canis lupus familiaris, Heart
How it was run: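 Oral dosing 120 min before infarction in the same intracoronary tetrafluorohexachlorobutane arrhythmia model. Protection was read from ECG complexes after infarction, as the percentage that were normal.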

Canis familiaris [18] = experiment: Antiarrhythmic activity in anesthetized acute myocardial infarction dog model assessed as normal ECG complexes at 0.06 mg/kg, iv administered 10 mins prior to infarction measured during 1-hr postinfarction period (reference value: 19%); format: functional, Canis lupus familiaris, Heart; how it was run: as §1
Canis familiaris [19] = experiment: Antiarrhythmic activity in anesthetized acute myocardial infarction dog model assessed as normal ECG complexes at 10 mg/kg, iv administered 10 mins prior to infarction measured during 1-hr postinfarction period (reference value: 19%); format: functional, Canis lupus familiaris, Heart; how it was run: as §1
Canis familiaris [20] = experiment: Antiarrhythmic activity in anesthetized acute myocardial infarction dog model assessed as normal ECG complexes at 0.07 mg/kg, iv administered 10 mins prior to infarction measured during 1-hr postinfarction period (reference value: 19%); format: functional, Canis lupus familiaris, Heart; how it was run: as §1
Canis familiaris [21] = experiment: Effect on cardiac conduction in anesthetized acute myocardial infarction dog model assessed as increase in PR interval at 0.025 mg/kg/min, iv administered as continuous infusion for 60 mins measured after 10 mins (reference value: 0 ms); format: functional, Canis lupus familiaris, Heart
Canis familiaris [22] = experiment: Effect on cardiac conduction in anesthetized acute myocardial infarction dog model assessed as increase in PR interval at 0.0125 mg/kg/min, iv administered as continuous infusion for 60 mins measured after 10 mins (reference value: 0 ms); format: functional, Canis lupus familiaris, Heart
Canis familiaris [23] = experiment: Effect on cardiac conduction in anesthetized acute myocardial infarction dog model assessed as increase in PR interval at 0.06 mg/kg/min, iv administered as continuous infusion for 60 mins measured after 10 mins (reference value: 0 ms); format: functional, Canis lupus familiaris, Heart
Canis familiaris [24] = experiment: Effect on cardiac conduction in anesthetized acute myocardial infarction dog model assessed as increase in PR interval at 0.03 mg/kg/min, iv administered as continuous infusion for 60 mins measured after 10 mins (reference value: 0 ms); format: functional, Canis lupus familiaris, Heart
Canis familiaris [25] = experiment: Effect on cardiac conduction in anesthetized acute myocardial infarction dog model assessed as increase in QT duration at 0.025 mg/kg/min, iv administered as continuous infusion for 60 mins measured after 10 mins (reference value: 2 ms); format: functional, Canis lupus familiaris, Heart
Canis familiaris [26] = experiment: Effect on cardiac conduction in anesthetized acute myocardial infarction dog model assessed as increase in QT duration at 0.0125 mg/kg/min, iv administered as continuous infusion for 60 mins measured after 10 mins (reference value: 2 ms); format: functional, Canis lupus familiaris, Heart
Canis familiaris [27] = experiment: Effect on cardiac conduction in anesthetized acute myocardial infarction dog model assessed as increase in QT duration at 0.06 mg/kg/min, iv administered as continuous infusion for 60 mins measured after 10 mins (reference value: 2 ms); format: functional, Canis lupus familiaris, Heart
Canis familiaris [28] = experiment: Effect on cardiac conduction in anesthetized acute myocardial infarction dog model assessed as increase in QT duration at 0.03 mg/kg/min, iv administered as continuous infusion for 60 mins measured after 10 mins (reference value: 2 ms); format: functional, Canis lupus familiaris, Heart
Canis familiaris [29] = experiment: Effect on cardiac conduction in anesthetized acute myocardial infarction dog model assessed as increase in PR interval at 2.5 mg/kg, iv administered 10 mins prior to infarction measured after 10 mins (reference value: 0 ms); format: functional, Canis lupus familiaris, Heart
Canis familiaris [30] = experiment: Effect on cardiac conduction in anesthetized acute myocardial infarction dog model assessed as increase in PR interval at 5 mg/kg, iv administered 10 mins prior to infarction measured after 10 mins (reference value: 0 ms); format: functional, Canis lupus familiaris, Heart
Canis familiaris [31] = experiment: Effect on cardiac conduction in anesthetized acute myocardial infarction dog model assessed as increase in QT duration at 2.5 mg/kg, iv administered 10 mins prior to infarction measured after 10 mins (reference value: 2 ms); format: functional, Canis lupus familiaris, Heart
Canis familiaris [32] = experiment: Effect on cardiac conduction in anesthetized acute myocardial infarction dog model assessed as increase in QT duration at 5 mg/kg, iv administered 10 mins prior to infarction measured after 10 mins (reference value: 2 ms); format: functional, Canis lupus familiaris, Heart
Canis familiaris [33] = experiment: Reduction in heart rate in anesthetized acute myocardial infarction dog model at 2.5 mg/kg, iv administered 10 mins prior to infarction (reference value: 6 bpm); format: functional, Canis lupus familiaris
Canis familiaris [34] = experiment: Reduction in heart rate in anesthetized acute myocardial infarction dog model at 5 mg/kg, iv administered 10 mins prior to infarction (reference value: 6 bpm); format: functional, Canis lupus familiaris
Canis familiaris [35] = experiment: Effect on cardiac conduction in anesthetized acute myocardial infarction dog model assessed as increase in PR interval at 10 mg/kg, iv administered 10 mins prior to infarction measured after 10 mins (reference value: 0 ms); format: functional, Canis lupus familiaris, Heart
Canis familiaris [36] = experiment: Effect on cardiac conduction in anesthetized acute myocardial infarction dog model assessed as increase in QT duration at 10 mg/kg, iv administered 10 mins prior to infarction measured after 10 mins (reference value: 2 ms); format: functional, Canis lupus familiaris, Heart
Canis familiaris [37] = experiment: Reduction in heart rate in anesthetized acute myocardial infarction dog model at 10 mg/kg, iv administered 10 mins prior to infarction (reference value: 6 bpm); format: functional, Canis lupus familiaris

## CN(C)Cc1ccccc1C(F)(F)C(F)(F)c1ccccc1.Cl
Canis familiaris [1]
  Activity: 61%
Canis familiaris [2]
  Activity: 75%
Canis familiaris [3]; iv, read-out: ED75
  ED75: 4.8 mg/kg

## CCN(CC)CCNC(=O)c1ccc(N)cc1 [PROCAINAMIDE]
Canis familiaris [4]
  Activity: 32%
Canis familiaris [5]
  Activity: 55%
Canis familiaris [6]
  Time: 10 ms
Canis familiaris [7]
  Time: 23 ms
Canis familiaris [8]
  Time: 40 ms
Canis familiaris [9]
  Time: 33 ms
Canis familiaris [10]
  Activity: 25 bpm
Canis familiaris [11]
  Activity: 26 bpm
Canis familiaris [12]
  Activity: Toxic
Canis familiaris [13]
  Activity: Toxic

## CNC(C)(C)c1ccc(C(F)(F)C(F)(F)c2ccccc2)cc1.Cl
Canis familiaris [1]
  Activity: 99%
Canis familiaris [14]
  Activity: 86%
Canis familiaris [15]
  Activity: 65%
Canis familiaris [16]
  Activity: 68%
Canis familiaris [3]; iv, read-out: ED75
  ED75: 0.5 mg/kg
Canis familiaris [17]
  Activity: >=80%
Canis familiaris [18]
  Activity: 27%

## CC(C)(N)c1ccc(C(F)(F)C(F)(F)c2ccccc2)cc1.Cl
Canis familiaris [1]
  Activity: 98%
Canis familiaris [14]
  Activity: 89%
Canis familiaris [15]
  Activity: 75%
Canis familiaris [16]
  Activity: 50%
Canis familiaris [3]; iv, read-out: ED75
  ED75: 0.6 mg/kg
Canis familiaris [17]
  Activity: >=80%
Canis familiaris [18]
  Activity: 35%

## Cl.Nc1ccccc1C(F)(F)C(F)(F)c1ccccc1
Canis familiaris [1]
  Activity: 10%
Canis familiaris [19]
  Activity: 26%
Canis familiaris [3]
  ED75: inactive

## Cl.NCc1ccccc1C(F)(F)C(F)(F)c1ccccc1
Canis familiaris [1]
  Activity: 98%
Canis familiaris [14]
  Activity: 91%
Canis familiaris [15]
  Activity: 86%
Canis familiaris [16]
  Activity: 81%
Canis familiaris [20]
  Activity: 58%
Canis familiaris [3]; iv, read-out: ED75
  ED75: 0.2 mg/kg
Canis familiaris [17]
  Activity: >=80%

## CCN(CC)CC(=O)Nc1c(C)cccc1C [LIDOCAINE]
Canis familiaris [21]
  Time: 2 ms
Canis familiaris [22]
  Time: 0 ms
Canis familiaris [23]
  Time: 0 ms
Canis familiaris [24]
  Time: 0 ms
Canis familiaris [25]
  Time: 0 ms
Canis familiaris [26]
  Time: 0 ms
Canis familiaris [27]
  Time: 0 ms
Canis familiaris [28]
  Time: 0 ms

## O=C1NC(=O)C(c2ccccc2)(c2ccccc2)N1 [PHENYTOIN]
Canis familiaris [1]
  Activity: 17%
Canis familiaris [2]
  Activity: 40%
Canis familiaris [29]
  Time: 10 ms
Canis familiaris [30]
  Time: 8 ms
Canis familiaris [31]
  Time: 5 ms
Canis familiaris [32]
  Time: 3 ms
Canis familiaris [33]
  Activity: 11 bpm
Canis familiaris [34]
  Activity: 13 bpm
Canis familiaris [12]
  Activity: Toxic
Canis familiaris [13]
  Activity: Toxic

## Cc1ccc(C(F)(F)C(F)(F)c2ccc(C(C)(C)N)cc2)cc1.Cl
Canis familiaris [1]
  Activity: 88%
Canis familiaris [14]
  Activity: 75%
Canis familiaris [16]
  Activity: 52%
Canis familiaris [3]; iv, read-out: ED75
  ED75: 1.4 mg/kg
Canis familiaris [18]
  Activity: 15%

## Br.FC(F)(c1ccccc1)C(F)(F)c1cccc2c1CNC2
Canis familiaris [1]
  Activity: 51%
Canis familiaris [2]
  Activity: 71%
Canis familiaris [3]; iv, read-out: ED75
  ED75: 7 mg/kg

## C=C[C@H]1CN2CC[C@H]1C[C@@H]2[C@@H](O)c1ccnc2ccc(OC)cc12 [QUINIDINE]
Canis familiaris [1]
  Activity: 25%
Canis familiaris [19]
  Activity: 89%
Canis familiaris [2]
  Activity: 46%
Canis familiaris [3]; iv, read-out: ED75
  ED75: 9.4 mg/kg
Canis familiaris [29]
  Time: 0 ms
Canis familiaris [30]
  Time: 8 ms
Canis familiaris [35]
  Time: 15 ms
Canis familiaris [31]
  Time: 33 ms
Canis familiaris [32]
  Time: 36 ms
Canis familiaris [36]
  Time: 78 ms
Canis familiaris [33]
  Activity: 21 bpm
Canis familiaris [34]
  Activity: 24 bpm
Canis familiaris [37]
  Activity: 31 bpm

Source: ChEMBL document CHEMBL3244101, “2-, 3-, and 4-(alpha, alpha, beta, beta-tetrafluorophenethyl)benzylamines. A new class of antiarrhythmic agents” (J Med Chem, 1977)
